Results as given in PMC2780016 (Journal of medicinal chemistry, 2009).
Entries after “also recorded” stand apart in the source; their conditions may differ.

How the values were obtained:
Format in all cases: biochemical
[1] = biological target: T1, human liver CE, hCE1 (CES1) (Homo sapiens, UniProt P23141); test: Inhibition of hCE1 hydrolysis of 3; conditions: for Ki: read-out: hCE1 Ki ± SE, substrate 3 (o-nitrophenyl acetate); for inhibition of hCE1 (in words): substrate 3
T1 sequence (P23141 18-567): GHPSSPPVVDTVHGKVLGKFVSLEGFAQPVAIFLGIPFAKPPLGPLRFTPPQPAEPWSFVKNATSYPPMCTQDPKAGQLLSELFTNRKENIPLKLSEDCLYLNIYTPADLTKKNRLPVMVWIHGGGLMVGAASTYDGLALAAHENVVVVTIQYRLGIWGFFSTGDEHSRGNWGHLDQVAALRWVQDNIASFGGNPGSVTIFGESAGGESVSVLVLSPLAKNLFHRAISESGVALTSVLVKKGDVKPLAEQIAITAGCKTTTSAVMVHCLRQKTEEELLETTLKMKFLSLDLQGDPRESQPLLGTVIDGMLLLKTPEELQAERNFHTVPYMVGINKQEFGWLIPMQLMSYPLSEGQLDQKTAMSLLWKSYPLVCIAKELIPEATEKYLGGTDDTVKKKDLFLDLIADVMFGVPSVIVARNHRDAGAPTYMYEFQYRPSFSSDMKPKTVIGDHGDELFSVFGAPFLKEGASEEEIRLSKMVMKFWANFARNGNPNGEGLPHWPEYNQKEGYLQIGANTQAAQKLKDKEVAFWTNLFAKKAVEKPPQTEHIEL

[2] = biological target: T2, human intestinal CE (hiCE, CES2) (Homo sapiens, UniProt O00748)
T2 sequence (O00748 27-559): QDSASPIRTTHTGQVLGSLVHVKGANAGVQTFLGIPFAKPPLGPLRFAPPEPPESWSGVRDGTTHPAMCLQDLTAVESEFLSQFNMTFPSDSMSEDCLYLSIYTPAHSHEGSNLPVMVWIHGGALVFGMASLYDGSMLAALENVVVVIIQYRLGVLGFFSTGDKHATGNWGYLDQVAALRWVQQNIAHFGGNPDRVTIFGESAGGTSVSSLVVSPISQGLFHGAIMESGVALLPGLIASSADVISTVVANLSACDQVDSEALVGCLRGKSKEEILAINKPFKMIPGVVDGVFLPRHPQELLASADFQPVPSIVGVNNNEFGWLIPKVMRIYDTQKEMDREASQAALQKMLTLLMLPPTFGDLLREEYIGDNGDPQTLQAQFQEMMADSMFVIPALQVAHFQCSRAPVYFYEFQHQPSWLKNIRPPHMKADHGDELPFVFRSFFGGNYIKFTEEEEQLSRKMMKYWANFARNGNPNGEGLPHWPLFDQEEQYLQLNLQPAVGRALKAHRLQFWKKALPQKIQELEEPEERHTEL

[3] = biological target: T3, hiCE (Homo sapiens, UniProt O00748); test: Inhibition of the metabolism of heroin and cocaine; conditions: data not shown; Hatfield et al, manuscript in preparation
T3 sequence (O00748 27-559): T2 sequence (O00748 27-559)

[4] = biological target: hAChE (Homo sapiens, UniProt P22303); test: Inhibition of acetylcholinesterase, acetylthiocholine substrate; conditions: data not shown
How it was run: (§1)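 Purified human AChE and BChE were obtained commercially. Test compounds were dissolved in DMSO (stock typically 10mM) immediately before analysis. Inhibition was measured by the previously reported method, with acetylthiocholine as substrate for hAChE and butyrylthiocholine for hBChE.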

[5] = biological target: hBChE (Homo sapiens, UniProt P06276); test: Inhibition of butyrylcholinesterase, butyrylthiocholine substrate; conditions: data not shown
How it was run: as §1

hAChE, sequence (P22303 32-614): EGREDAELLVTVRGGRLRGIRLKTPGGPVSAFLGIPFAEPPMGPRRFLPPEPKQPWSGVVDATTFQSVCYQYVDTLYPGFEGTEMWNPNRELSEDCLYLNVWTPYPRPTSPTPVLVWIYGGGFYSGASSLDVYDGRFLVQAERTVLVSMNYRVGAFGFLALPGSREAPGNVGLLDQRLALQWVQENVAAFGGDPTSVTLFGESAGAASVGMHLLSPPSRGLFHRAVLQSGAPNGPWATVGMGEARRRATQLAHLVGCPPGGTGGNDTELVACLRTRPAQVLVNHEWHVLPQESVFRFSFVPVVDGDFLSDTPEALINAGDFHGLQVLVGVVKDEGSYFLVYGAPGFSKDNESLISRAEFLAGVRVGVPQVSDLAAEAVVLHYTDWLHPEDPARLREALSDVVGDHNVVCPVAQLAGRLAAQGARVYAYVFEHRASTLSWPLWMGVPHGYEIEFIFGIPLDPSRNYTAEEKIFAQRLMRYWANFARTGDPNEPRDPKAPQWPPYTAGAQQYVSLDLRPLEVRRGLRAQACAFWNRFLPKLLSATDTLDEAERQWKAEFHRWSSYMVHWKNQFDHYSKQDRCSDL
hBChE, sequence (P06276 29-602): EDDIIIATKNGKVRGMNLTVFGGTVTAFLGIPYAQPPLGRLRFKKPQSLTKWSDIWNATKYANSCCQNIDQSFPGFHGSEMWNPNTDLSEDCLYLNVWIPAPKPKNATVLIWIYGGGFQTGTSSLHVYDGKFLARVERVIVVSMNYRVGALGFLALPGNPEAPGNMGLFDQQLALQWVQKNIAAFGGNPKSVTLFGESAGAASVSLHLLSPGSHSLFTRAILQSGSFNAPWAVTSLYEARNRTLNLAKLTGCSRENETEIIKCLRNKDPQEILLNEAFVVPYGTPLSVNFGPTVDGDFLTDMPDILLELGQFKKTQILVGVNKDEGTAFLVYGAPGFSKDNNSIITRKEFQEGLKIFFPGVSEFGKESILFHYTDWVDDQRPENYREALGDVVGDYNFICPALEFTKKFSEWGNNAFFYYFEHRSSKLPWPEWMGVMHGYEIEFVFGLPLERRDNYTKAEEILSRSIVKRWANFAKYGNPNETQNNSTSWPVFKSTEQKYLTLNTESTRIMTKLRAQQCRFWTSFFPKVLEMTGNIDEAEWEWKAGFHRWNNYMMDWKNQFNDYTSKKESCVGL

Compound	inhibition of hCE1 (in words) [1]	inhibition of hAChE (in words) [4]	inhibition of hBChE (in words) [5]	inhibition of hiCE (in words) ([2]; substrate 3)	also measured
4,6-dimethyl-N1,N3- diphenylbenzene-1,3- disulfonamide [compound 4]	–	–	–	–	Ki [1]: > 100 µM
O=S(=O)(Nc1ccc(NS(=O)(=O)c2ccc(Cl)cc2)cc1)c1ccc(Cl)cc1 [compound 11, N,N'-(1,4-phenylene)bis(4-chlorobenzenesulfonamide)]	weak activity	–	–	–	fold more potent against hiCE than hCE1 ([2]; ratio of Ki values hCE1 vs hiCE, substrate 3): over 250 fold
O=S(=O)(Nc1ccc(NS(=O)(=O)c2cccc(Br)c2)cc1)c1cccc(Br)c1 [compound 18, N,N'-(1,4-phenylene)bis(3-bromobenzenesulfonamide)]	–	–	–	–	inhibition of the metabolism of heroin and cocaine (in words) [3]: can also inhibit the metabolism of heroin and cocaine
O=S(=O)(Nc1ccc(NS(=O)(=O)c2cc(Cl)c(Cl)cc2Cl)cc1)c1cc(Cl)c(Cl)cc1Cl [compound 28, N,N'-(1,4-phenylene)bis(2,4,5-trichlorobenzenesulfonamide)]	inactive	inactive	inactive	did not inhibit the enzyme; also recorded: loss of biological activity; also recorded: do not inhibit hiCE; also recorded: inactive	–
O=C(O)c1ccc(S(=O)(=O)Nc2ccc(NS(=O)(=O)c3ccc(F)cc3)cc2)cc1 [compound 39, 4-(N-(4-(4-fluorophenylsulfonamido)phenyl)sulfamoyl) benzoic acid]	inactive	inactive	inactive	did not inhibit the enzyme; also recorded: do not inhibit hiCE; also recorded: inactive	–
CNC(=O)c1ccc(S(=O)(=O)Nc2ccc(NS(=O)(=O)c3ccc(F)cc3)cc2)cc1 [compound 41, 4-(N-(4-(4-fluorophenylsulfonamido)phenyl)sulfamoyl)-N-methyl benzamide]	inactive	inactive	inactive	did not inhibit the enzyme; also recorded: do not inhibit hiCE; also recorded: inactive	–
O=S(=O)(Nc1c(F)c(F)c(NS(=O)(=O)c2ccc(Br)cc2)c(F)c1F)c1ccc(Br)cc1 [compound 54, N,N'-(2,3,5,6-tetrafluoro-1,4-phenylene) bis(4-bromobenzenesulfonamide)]	–	–	–	–	inhibition of the metabolism of heroin and cocaine (in words) [3]: can also inhibit the metabolism of heroin and cocaine
O=S(=O)(Nc1ccc2c(c1)Cc1cc(NS(=O)(=O)c3ccccc3)ccc1-2)c1ccccc1 [compound 56]	–	–	–	–	fold more potent at inhibiting hiCE than compound 8 ([2]; comparison of inhibition constants of 8 and 56): ~11 fold
N,N'-(1,4-phenylene)bis(4-fluoro-2-methyl benzene sulfonamide) [compound 36]	–	–	–	–	Ki ([2]; read-out: hiCE Ki ± SE, substrate 3 (o-nitrophenyl acetate)): 0.273 ± 0.033 µM; Ki [1]: > 100 µM
